# From ChEMBL document CHEMBL3102752, “Identification of novel drug scaffolds for inhibition of SARS-CoV 3-Chymotrypsin-like protease using virtual and high-throughput screenings” (Bioorg Med Chem, 2014)
# Where a name gives a salt, the structure may show the parent alone. The source made the active and inactive calls. No cut-off for these calls is given here.
# Tests used:
# [1] = molecular target: T1, Replicase polyprotein 1ab (Severe acute respiratory syndrome-related coronavirus, UniProt P0C6X7); test: Inhibition of SARS coronavirus 3C-like protease using 5-FAM-TSATLQSGFRK(QXL520)-NH2 as substrate preincubated for 5 mins followed by substrate addition measured after 6 mins by FRET assay in presence of GSH
# Procedure, shortened: (§1)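 Enzyme preincubated 5 min with compound (0–200 μM, 2-fold series), then 15 μM FAM/QXL substrate added. Continuous fluorescence read for 6 min, in triplicate. IC50 from Hill fit over two to four independent assays.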
# [2] = molecular target: T1, Replicase polyprotein 1ab; test: Inhibition of SARS coronavirus 3C-like protease using 5-FAM-TSATLQSGFRK(QXL520)-NH2 as substrate preincubated for 5 mins followed by substrate addition measured after 6 mins by FRET assay; procedure, shortened: as §1
# [3] = Inhibition of SARS coronavirus PL-protease; set-up: species or system Severe acute respiratory syndrome-related coronavirus
# [4] = molecular target: Replicase polyprotein 1ab (Severe acute respiratory syndrome-related coronavirus) (UniProt P0C6X7); test: Inhibition of SARS coronavirus 3C-like protease using 5-FAM-TSATLQSGFRK(QXL520)-NH2 as substrate at 100 uM preincubated for 5 mins followed by substrate addition measured after 6 mins by FRET assay in presence of GSH relative to control
# [5] = molecular target: Replicase polyprotein 1ab (Severe acute respiratory syndrome-related coronavirus) (UniProt P0C6X7); test: Inhibition of SARS coronavirus 3C-like protease using 5-FAM-TSATLQSGFRK(QXL520)-NH2 as substrate at 100 uM preincubated for 5 mins followed by substrate addition measured after 6 mins by FRET assay relative to control
# [6] = molecular target: Replicase polyprotein 1ab (Severe acute respiratory syndrome-related coronavirus) (UniProt P0C6X7); test: Reversible inhibition of SARS coronavirus 3C-like protease using 5-FAM-TSATLQSGFRK(QXL520)-NH2 as substrate assessed as recovery rate at 20 x IC50 preincubated for 1 hr followed by compound washout by FRET assay in presence of GSH; set-up: scale not given: the % may be the effect or the level left
# Procedure, shortened: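 No-compound enzyme served as control. Samples desalted to remove compound; activity measured before and after buffer exchange by the IC50 assay.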
# [7] = molecular target: T1, Replicase polyprotein 1ab; test: Inhibition of SARS coronavirus 3C-like protease using 5-FAM-TSATLQSGFRK(QXL520)-NH2 as substrate
# [8] = molecular target: Replicase polyprotein 1ab (Severe acute respiratory syndrome-related coronavirus) (UniProt P0C6X7); test: Binding affinity to SARS coronavirus 3C-like protease using 5-FAM-TSATLQSGFRK(QXL520)-NH2 as substrate by SPR analysis
# [9] = molecular target: Replicase polyprotein 1ab (Severe acute respiratory syndrome-related coronavirus) (UniProt P0C6X7); test: Binding affinity to SARS coronavirus 3C-like protease using 5-FAM-TSATLQSGFRK(QXL520)-NH2 as substrate up to 200 uM by SPR analysis
# Procedure, shortened: (§2)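 Untagged native 3CLpro amine-coupled to CM5 chip (in 10 mM sodium acetate pH 5.0). Ethanolamine-blocked channel as reference. Running buffer HBS-P pH 7.4, 20 °C.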
# [10] = molecular target: Ubiquitin carboxyl-terminal hydrolase isozyme L1 (Homo sapiens) (UniProt P09936); test: Inhibition of human UCH-L1
# Procedure, shortened: (§3)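 IC50 determined in triplicate with 32 positive and 32 negative controls per plate. Data fitted to a three-parameter Hill equation.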
# [11] = system: Streptococcus pneumoniae; test: Inhibition of Streptococcus pneumoniae PurC; procedure, shortened: as §3
# [12] = system: Hepacivirus hominis; test: Inhibition of Hepatitis C virus NS3/4A protease; procedure, shortened: as §3
# [13] = molecular target: T1, Replicase polyprotein 1ab; test: Competitive inhibition of SARS coronavirus 3C-like protease using 5-FAM-TSATLQSGFRK(QXL520)-NH2 as substrate by Dixon plot analysis
# Procedure, shortened: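 Best-fit inhibition model chosen by fitting competitive, non-competitive, uncompetitive or mixed equations to give Ki. Dixon plot; three independent assays.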
# [14] = molecular target: T2, Dihydroorotase (Bacillus anthracis) (UniProt Q81WF0); test: Inhibition of Bacillus anthracis dihydroorotase; procedure, shortened: as §3
# T2 sequence (whole entry): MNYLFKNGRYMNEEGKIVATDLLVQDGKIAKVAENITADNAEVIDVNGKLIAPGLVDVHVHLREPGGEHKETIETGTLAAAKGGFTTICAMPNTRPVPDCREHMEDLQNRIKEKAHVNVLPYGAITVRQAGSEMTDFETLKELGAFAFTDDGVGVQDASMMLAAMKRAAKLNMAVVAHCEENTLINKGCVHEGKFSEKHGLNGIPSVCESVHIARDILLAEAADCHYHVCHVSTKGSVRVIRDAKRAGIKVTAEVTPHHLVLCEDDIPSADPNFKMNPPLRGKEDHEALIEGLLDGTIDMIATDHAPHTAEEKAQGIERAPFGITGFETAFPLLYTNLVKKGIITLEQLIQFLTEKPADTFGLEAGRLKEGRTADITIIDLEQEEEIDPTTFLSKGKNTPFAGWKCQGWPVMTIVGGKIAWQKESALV
# [15] = molecular target: Replicase polyprotein 1ab (Severe acute respiratory syndrome-related coronavirus) (UniProt P0C6X7); test: Binding affinity to SARS coronavirus 3C-like protease using 5-FAM-TSATLQSGFRK(QXL520)-NH2 as substrate up to 90 uM by SPR analysis; procedure, shortened: as §2
# Sequence of Ubiquitin carboxyl-terminal hydrolase isozyme L1 (Homo sapiens) (P09936 whole entry, looked up): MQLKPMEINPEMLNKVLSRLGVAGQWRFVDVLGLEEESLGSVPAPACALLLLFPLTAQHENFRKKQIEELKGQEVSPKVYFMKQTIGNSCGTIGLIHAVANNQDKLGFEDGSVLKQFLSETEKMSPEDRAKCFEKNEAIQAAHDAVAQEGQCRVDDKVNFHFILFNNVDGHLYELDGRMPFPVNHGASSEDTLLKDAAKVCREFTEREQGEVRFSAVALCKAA
SMILES,IC50 [1],IC50 [2],IC50 [3],inhibition [4],inhibition [5],Activity [6],further results
CN(CC(=O)NC1CCCC1)S(=O)(=O)c1cccc(Cl)c1,> 200 µM,0.94 µM,–,–,–,–,–
CCOc1ccc(S(=O)(=O)NCc2ccc3c(c2)OCO3)cc1C,76.7 µM,> 200 µM,> 200 µM,inactive,inactive,> 50%,–
CCCCC(CC)CNC(=N)NC(=N)NCCCCCCNC(=N)NC(=N)NCC(CC)CCCC (stereo not given) [ALEXIDINE DIHYDROCHLORIDE],17.8 µM,24.5 µM,> 200 µM,–,–,–,IC50 [7]: 25.1 µM; Activity [8]: inactive
OCCCc1nc2ccccc2n1CCOc1ccccc1,74.5 µM,> 200 µM,–,inactive,inactive,–,Activity [8]: inactive
COCCOCCn1c(CCCO)nc2ccccc21,186 µM,25.6 µM,–,inactive,inactive,–,–
C(=C\c1ccccc1)/C[N+]1(C/C=C/c2ccccc2)CCN(C(c2ccccc2)c2ccccc2)CC1,28.3 µM,29.8 µM,> 200 µM,–,–,–,Activity [9]: Active
Cn1cnc2cc(NC(=O)c3ccc(Cl)cc3)ccc21,30.9 µM,27.6 µM,> 200 µM,–,–,> 50%,inhibition [10]: inactive; IC50 [7]: 18.2 µM; inhibition [11]: inactive; inhibition [12]: inactive; Ki [13]: 27.5 µM; inhibition [14]: inactive
Nc1ccc(F)c(S(=O)(=O)Nc2cccc(C(F)(F)F)c2)c1,> 200 µM,29.8 µM,–,inactive,inactive,–,–
COc1ccc(C(=O)Cn2c(NCCO)nc3ccccc32)cc1,40.9 µM,28.8 µM,–,inactive,inactive,14.3%,–
O=C(c1cncc(Br)c1)N1CCN(Cc2ccsc2)CC1,24.5 µM,10.8 µM,105 µM,–,–,–,Activity [8]: inactive
COc1ccc(N(CC(=O)NCc2ccco2)S(C)(=O)=O)cc1,61.9 µM,16.1 µM,–,inactive,inactive,–,Activity [15]: inactive
COc1ccccc1CNC(=O)[C@H](C)NS(=O)(=O)c1ccccc1,–,–,–,inactive,inactive,–,–
S=C(NCc1cccnc1)SCc1cc(Cl)sc1Cl,9.2 µM,0.16 µM,> 200 µM,–,–,> 50%,–
